Sampled rows, rich in hits. Any-hit rate of the full collection: about 1.8%.
Rin1 Abl inh = inhibitors of Rin1-Abl protein binding, primary screen, biochemical, TR-FRET. 0.4% of 360,000 active. inhibition, % at 7.35 µM. Tyrosine-protein kinase ABL1 (Homo sapiens) + Ras and Rab interactor 1 (Homo sapiens), …; in the data active means inhibition above about 5%, passing the limit was not always enough
Rev-erbA mod = modulators of Rev-erb alpha DNA binding, primary screen, biochemical, FITC-DNA, fluorescence polarization, uHTS. Nuclear receptor subfamily 1 group D member 1 (Homo sapiens), P20393. Rev-erbα–FITC-DNA binding, 90 min. activity, % at 10 µM. 0.79% of 370,000 active;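 active means activity above about 14%, limit read from the data; passing the limit was not always enough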;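 further: 0% = DMSO wells with 35 nM protein and 100% = DMSO wells with 750 nM protein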
Target sequence (P20393 whole entry, looked up): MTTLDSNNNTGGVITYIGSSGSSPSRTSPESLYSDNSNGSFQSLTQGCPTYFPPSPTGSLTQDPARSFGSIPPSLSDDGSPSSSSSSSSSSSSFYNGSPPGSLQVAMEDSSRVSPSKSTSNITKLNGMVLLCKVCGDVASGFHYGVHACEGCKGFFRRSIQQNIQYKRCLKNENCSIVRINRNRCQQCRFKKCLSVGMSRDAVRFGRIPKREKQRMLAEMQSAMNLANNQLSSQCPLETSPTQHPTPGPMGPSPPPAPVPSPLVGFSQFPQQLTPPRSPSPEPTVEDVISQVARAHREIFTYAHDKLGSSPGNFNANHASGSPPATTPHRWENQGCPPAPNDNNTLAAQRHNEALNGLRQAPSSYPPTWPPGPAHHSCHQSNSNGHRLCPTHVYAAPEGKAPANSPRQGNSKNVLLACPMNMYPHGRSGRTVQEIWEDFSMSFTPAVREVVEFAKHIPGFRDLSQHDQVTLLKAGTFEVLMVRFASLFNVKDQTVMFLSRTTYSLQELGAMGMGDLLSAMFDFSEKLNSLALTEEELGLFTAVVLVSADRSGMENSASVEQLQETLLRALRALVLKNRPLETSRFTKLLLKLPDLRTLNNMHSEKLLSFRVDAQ
PG9 Ab binder = binders of HIV-1 gp120 antibody PG9, primary screen, biochemical, TR-FRET | HIV-1 gp120 / PG9 antibody interaction | AID 624416, 2012 | inhibition, % at 6.7 µM | TR-FRET gp120-PG9 antibody binding | 0.43% of 360,000 active; in the data active means inhibition above about 8.5%
TbMetRS inhib = T. brucei MetRS inhibitors, primary screen, biochemical, luminescence; 0.4% of 360,000 active; purified T. brucei MetRS, ATP depletion, Kinase-Glo luminescence; AID 624268, 2012; inhibition, % at 11.9 µM; methionyl-tRNA synthetase (Trypanosoma brucei brucei);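 active means inhibition above a per-plate cutoff of the control wells' mean inhibition plus 3 SD, cut at about 5.5% in these data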;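 further: 0% = DMSO wells median and 100% = median of wells with control inhibitor compound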
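System: purified T. brucei MetRS enzyme / Detection: Kinase-Glo luciferase luminescence reporting remaining unconsumed ATP / Medium: HEPES buffer with MgCl2, KCl, DTT, spermine, BSA, pyrophosphatase / Replication: singlicate, one well per compound / Evaluation: percent inhibition relative to median high and low control wells / Schedule: 2 h aminoacylation at 25 °C after 15 min preincubation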
Rin1-Abl confirm = Rin1-Abl binding inhibitor retest, confirmation, biochemical, TR-FRET; shares compounds with Rin1 Abl inh; purified proteins; inhibition, % at 7.35 µM; 49% of 1,300 active; AID 602124, 2011
GFP quencher = GFP fluorescence inhibitors and quenchers, artefact control for Rin1-Abl interaction inhibitor project, biochemical. inhibition, % at 6.75 µM. shares compounds with Rin1 Abl inh. AID 602125, 2011. inhibitors/quenchers counterscreen. 8.5% of 1,300 active;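 further: ABL1-eGFP fusion protein alone without its partner RIN1-SBP; 0% = protein with vehicle and 100% = wells lacking protein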
GFP quench dose = GFP fluorescence inhibitors and quenchers, dose response, artefact control for Rin1-Abl interaction inhibitor project, biochemical. shares compounds with Rin1 Abl inh. GFP fluorescence interference/quenching counterscreen. 230 tested, under 10 active. IC50, µM; call rule not given here;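 further: ABL1-eGFP fusion protein alone without its RIN1 binding partner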
Active calls of the source: *; · = not tested or not shown; ! = not confirmed by another sample. Unless noted, no stated cut-off is given here; in the data, active means inhibition above about 6.5%; inactive means the rest.

SMILES	Rin1 Abl inh	Rev-erbA mod	PG9 Ab binder	TbMetRS inhib	Rin1-Abl confirm	GFP quencher	others
CCOc1ccc2c(c1)OC(c1ccc(OC)cc1)(C(F)(F)F)NC2=O (configuration not stated)	7.1*	-1.0	-0.3	-0.6	-0.6	0.1
O=C(O)CCCN1CCC(O[C@@H](c2ccc(Cl)cc2)c2ccccn2)CC1	·	-10.8	·	·	·	·
Cc1cc(C)cc(C(=O)OCCCN(C)C2CN(Cc3cn(Cc4ccccc4F)nn3)S(=O)(=O)C2)c1 (configuration not stated)	·	-0.8	·	·	·	·
O=C(Cc1cccc2ccccc12)Nc1ccccc1	-1.3	-4.0	3.3	-0.5	·	·
Fc1ccc(-c2n[nH]c(=S)n2N=Cc2cccc(OCc3ccccc3)c2)cc1	·	5.5	·	·	·	·
Oc1ccc(/C=N/NC(=S)Nc2cccnc2)c(O)c1O	30.6*	-31.5	-2.6	1.7	19.0*	14.8*
COC1=C[C@H](C(=O)NCc2ccccn2)[C@@]2(C)Cc3ccccc3[C@H]2CC1=O	·	0.9	·	·	·	·
Cc1c(Cl)cnc(NC(=O)COC(=O)c2ccncc2)c1Cl	0.2	-4.4	0.0	-0.4	·	·
CCC[C@H]1[C@H](N)CC[C@@]23CCCN2C(=O)CCC[C@@H]13	·	-7.4	·	·	·	·
Cc1ccc(C2=NC(=O)/C(=C/c3cc(O)c(O)c(Br)c3)S2)cc1	8.5*	-30.9	-5.0	0.5	15.1*	41.1*
CC(C)(C)NC(=O)c1ccc(NC(=O)c2ccccc2-c2ccccc2C(=O)O)cc1	6.5*	1.9	-0.5	-1.3	-0.5	0.7
O=c1[nH]n(CC2COC3(CCCCC3)O2)c(=O)c2ccccc12 (configuration not stated)	34.5*	6.1	-0.6	0.5	27.4*	0.1	GFP quench dose=>67.6
CCC(C)N1C(=O)CCC1C(=O)N1CCN(c2ccccc2F)CC1 (configuration not stated)	5.3*	6.0	-1.7	-1.9	-0.9	-0.3
O=C(Nn1c(-c2ccncc2)nc2ccccc2c1=O)c1ccc(Br)cc1	3.7	0.3	-0.2	-0.7	·	·
S=C1NC[C@H](Cc2ccccc2)N1CC1CCN(CCCC2CCCCC2)CC1	·	-6.0	-1.1	·	·	·
O=C(c1ccco1)N1CCc2[nH]nc(-c3ccc(Cl)cc3)c2C1	15.6*	-2.7	2.3	1.0	0.7	-0.8
Oc1c(C(c2ccccn2)N2CCCCC2)cc(Cl)c2cccnc12 (configuration not stated)	21.7*	3.8	0.3	-0.9	14.1*	2.3
C[N+]1=C(N)NC2=C3CCCCC3n3c(=O)n(-c4ccccc4)c(=O)n3C2C1 (configuration not stated)	·	-5.5	·	·	·	·
CC(C)(C)[C@@H]1C=C(C(=O)Nc2ccccc2)O[C@H](OCc2ccc(CO)cc2)C1	2.3	-0.4	0.4	-0.3	·	·
O=C(CC1SCCNC1=O)Nc1cccc(Cl)c1 (configuration not stated)	9.6*	-4.5	2.2	-0.7	18.7*	0.5	GFP quench dose=>67.5
COC(=O)Nc1nc(-c2ccc(F)cc2)c(C)s1	5.2*	-4.8	-1.6	-1.7	-2.5	-0.1
Cc1nn(Cc2c(Cl)cccc2Cl)c(C)c1NC(=O)c1cnn2c(C(F)F)cc(-c3ccccc3)nc12	12.3*	7.1	-0.1	0.4	-2.0	0.4
O=C(O)CSc1nnc(-c2cccs2)n1-c1ccc(Cl)cc1	-1.8	0.0	0.8	0.3	·	·
Cc1ccc(NC(=S)N(CCCN2CCOCC2)Cc2cccnc2)cc1C	12.4*	-0.5	-1.1	-0.4	-1.6	-1.0
CO/N=C/C(=N\Nc1ccccc1)C(=O)c1ccccc1	2.0	-1.9	-0.7	-0.7	·	·
COc1cccc(N/N=C/c2cccc(Br)c2O)c1	-1.8	3.8	-2.4	0.2	·	·
C[C@@H]1CN([C@@H](C)CO)C(=O)CCCn2nncc2CO[C@@H]1CN(C)S(=O)(=O)c1cccc(F)c1	13.6*	-9.0	-0.6	0.1	-0.9	0.2
Cc1cccc2cc(C(c3nnnn3C(C)(C)C)N(Cc3ccco3)CC3CCCO3)c(=O)[nH]c12 (configuration not stated)	5.8*	1.0	2.2	-0.2	9.1*	2.8
CCN1C(=O)CC(n2c(C)nc3ccccc32)C1=O (configuration not stated)	7.9*	-3.1	-0.6	-0.9	-1.1	-0.8
